A short description of series [1]: Selectivity index, ratio of CC50 for cytotoxicity to EC50 for HSV2. Type of series: toxicity. Conditions: read-out: Ratio CC50/EC50. The essentials:
(§1)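 CC50 is the concentration at which 50% of cells die, and EC50 is the concentration inhibiting 50% of viral infection. SI is calculated as the CC50/EC50 ratio.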

Series [2] in a line: Selectivity index, ratio of CC50 for cytotoxicity to EC50 for SARS coronavirus. The series is classed as toxicity. The following applies: read-out: Ratio CC50/EC50. The essentials:
as §1

Series [3] in a line: Selectivity index, ratio of CC50 for cytotoxicity to EC50 for HSV1. Type of series: toxicity. The following applies: read-out: Ratio CC50/EC50. The essentials:
as §1

For series [4], the system named is Influenza A virus. The series can be described thus: Antiviral activity against Influenza A virus H5N1 by cytopathy assay. Type of series: functional, organism-based.
Series [5] relates to Influenza A virus. Nature of the series: Antiviral activity against Influenza A virus H1N1 by cytopathy assay. Type of series: functional, organism-based.
A further series has as its system Influenza B virus. The series can be described thus: Antiviral activity against Influenza B virus by cytopathy assay. The series is classed as functional, organism-based.
Series [6] concerns Influenza A virus. Nature of the series: Antiviral activity against Influenza A virus H3N2 by cytopathy assay. The series is classed as functional, organism-based.
A further series concerns West Nile virus. The series can be described thus: Antiviral activity against West Nile virus by visual/neutral red test. The series is classed as functional, organism-based.
The test system of series [7] is SARS-CoV. Nature of the series: Antiviral activity against SARS coronavirus by visual/neutral red test. The series is classed as functional, organism-based. Conditions: Severe acute respiratory syndrome-related coronavirus.
The next series deals with Human alphaherpesvirus 1. The series can be described thus: Antiviral activity against HSV1 assessed as inhibition of viral infection. Type of series: functional, organism-based.
In another series the test system is Human alphaherpesvirus 2. The series can be described thus: Antiviral activity against HSV2 assessed as inhibition of viral infection. The series is classed as functional, organism-based.
For the next series, the system named is Hepatitis C virus. The series can be described thus: Antiviral activity against Hepatitis C virus assessed as inhibition of viral infection by RNA replicon assay. The series is classed as functional, organism-based, Hepacivirus hominis.
The test system of a further series is Hepatitis B virus. The series can be described thus: Antiviral activity against Hepatitis B virus assessed as inhibition of viral infection by DNA virion assay. The series is classed as functional, organism-based.
The test system of series [8] is SARS-CoV. The series can be described thus: Antiviral activity against SARS coronavirus by visual method. The following applies: Severe acute respiratory syndrome-related coronavirus. The series is classed as functional, organism-based.
The nature of series [9]: Selectivity index, ratio of CC50 for cytotoxicity to EC50 for Influenza A virus H5N1. Conditions: read-out: Ratio CC50/EC50. Type of series: toxicity. The method in brief: as §1
The nature of series [10]: Selectivity index, ratio of CC50 for cytotoxicity to EC50 for Influenza A virus H3N2. Type of series: toxicity. Conditions: read-out: Ratio CC50/EC50. The method in brief:
as §1

Broadly, the EC50 is the concentration giving half of the maximal effect. Regarding `CC(=O)OC[C@H]1O[C@@H](n2c(-c3cccs3)cc(-c3cccs3)c(C#N)c2=O)[C@H](OC(C)=O)[C@@H](OC(C)=O)[C@H]1OC(C)=O`, the values for the selectivity ratio in series [1], in series [2] and in [3] were under 2.4, 1.9 and under 2.4, respectively. The EC50 with Influenza A virus [4] is over 19 µM; in the series with Influenza A virus [5], over 28 µM; in the series on Influenza B virus, over 12 µM; in the series on Influenza A virus [6], over 32 µM; in the series with West Nile virus, over 3.6 µM; in the series on SARS-CoV [7], 10 µM. In addition, the EC50 with Human alphaherpesvirus 1 is over 60 µM; in the series with Human alphaherpesvirus 2, over 60 µM; with Hepatitis C virus it was over 100 µM; in the series with Hepatitis B virus it was over 100 µM.

In the case of `CC(=O)OC[C@H]1O[C@@H](n2c(-c3ccccn3)cc(-c3ccc(Cl)cc3)c(C#N)c2=O)[C@H](OC(C)=O)[C@@H](OC(C)=O)[C@@H]1OC(C)=O`, the EC50 was 8.3 µM in the series on SARS-CoV [8]; 3.2 µM in the series with Influenza A virus [4]; over 3.2 µM in the series on Influenza B virus; 24 µM in the series on Influenza A virus [6]; over 5.1 µM in the series on West Nile virus; over 300 µM in the series with Human alphaherpesvirus 1. Moreover, the EC50 with Human alphaherpesvirus 2 was over 300 µM; in the series with Hepatitis C virus, over 100 µM; in the series with Hepatitis B virus, over 100 µM. Besides, the selectivity ratio in series [9] was 1.3; in series [10], over 4.2; in series [1], 1; in [2] it was 4.3; in [3] it was 1.

Values taken from ChEMBL document CHEMBL3120115, “Synthesis and biological evaluation of 2-oxonicotinonitriles and 2-oxonicotinonitrile based nucleoside analogues” (Eur J Med Chem, 2014).
